Screening data deposited in PubChem BioAssay by several laboratories.
Hits are enriched below; roughly 4% of the tested compounds scored in any of these assays.
FAS TE block = blocks the thioesterase domain of human fatty acid synthase. P49327. recombinant FAS-TE, OMFH fluorogenic substrate, fluorescence endpoint. inhibition, % at 15 µM. 0.67% of 360,000 active. AID 602261;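 active = compounds whose normalised, plate-corrected inhibition of enzyme fluorescence in the single-dose primary screen is 50% or more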;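 note: 0% = DMSO with enzyme and 100% = substrate without enzyme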
Arr AP2 block = human beta-arrestin and AP2 interaction inhibition. FITC-arrestin peptide / GST-AP2 beads, flow cytometry; AP2 beta2 appendage carries R879A mutation. inhibition, % at 10 µM. 0.31% of 340,000 active;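 active = inhibition above a set limit, near 3 SD of compounds lacking own fluorescence, cut at about 54% in these data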;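 note: plate controls were DMSO wells for no effect and 5 µM unlabelled arrestin peptide for full effect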
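Measured by: flow cytometry, FL1 (488/535 nm); Material: AP2 appendage R879A on GSH beads; Evaluation: percent response; Timing: pre-incubation 12 min, peptide binding 1 h, room temperature; Also added: 50 nM FITC-arrestin peptide; Medium: PBS with 0.05% Tween 20 and 0.1% BSA.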
GRIN3A LBD mod = NR3A (human) ligand-binding domain modulation | NR3A LBD differential scanning fluorimetry, Tm shift; 0% = protein alone, 100% = glycine-bound protein | Tm shift relative to glycine control, % at 25 µM | 2.5% of 340,000 active;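 active = melting temperature shift of at least 10% of the positive control shift, at one fixed dose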
hiPSC survival = enhancers of human iPSC single-cell survival; hiPSC single-cell survival, ATPlite luminescence; 100% = ROCK inhibitor wells, 0% = DMSO; 0.044% of 360,000 active; survival enhancement, % at 20 µM; in the data active = survival enhancement above about 18%;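 note: cells exposed to compounds for 16 hours before the ATP read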
H9c2 protect = modulators protecting cardiomyocytes from myocardial damage | H9c2 cardiomyocytes, H2O2 injury protection, ATPLite, 2 h | protection from H2O2 cell death, % at 20 µM | 0.63% of 360,000 active | AID 588492;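 active = compounds giving at least 50% protection of heart cells from peroxide-induced death in the single-dose screen, raw or plate-pattern-corrected value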;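 note: 0% = DMSO wells with peroxide and 100% = DMSO wells without peroxide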
SENP1 FRET inh = SENP1 (human) catalytic domain inhibition; recombinant SENP1 catalytic domain, CyPet-SUMO1-YPet FRET cleavage; Q9P0U3; 0.21% of 360,000 active; inhibition, % at 10 µM;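 active = inhibition at least 30% at 10 µM, raw YFP signal under a set limit, fluorescence ratio 0.5 to 1.5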;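 note: 0% = enzyme with DMSO and 100% = no enzyme wells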
Target sequence (Q9P0U3 419-644 limits assumed): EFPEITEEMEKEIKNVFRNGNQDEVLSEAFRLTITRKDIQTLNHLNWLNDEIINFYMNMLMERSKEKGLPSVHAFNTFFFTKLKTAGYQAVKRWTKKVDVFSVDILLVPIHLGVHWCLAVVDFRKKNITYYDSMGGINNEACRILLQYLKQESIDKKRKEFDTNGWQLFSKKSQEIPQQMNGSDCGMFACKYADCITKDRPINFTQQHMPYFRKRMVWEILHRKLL
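Compound: 10 µM single point, 0.5% DMSO; Test system: hSENP1 catalytic domain, recombinant; Timing: 50 min reaction at room temperature; Technique: FRET, CFP and YFP emission; Control set: no-enzyme wells low, DMSO-plus-enzyme wells high control.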
An asterisk follows results filed as active; x = not tested or not shown.

SMILES	FAS TE block	Arr AP2 block	GRIN3A LBD mod	hiPSC survival	H9c2 protect	SENP1 FRET inh
COCC(C)NC(=O)C1CC(=O)N(CCc2ccc(F)cc2)C1 (configuration not stated)	-2	x	x	-2	-4	2
CCN(CC)S(=O)(=O)c1ccc(N2CCOCC2)c(NC(=O)c2cccc3c(=O)c(C)c(-c4ccccc4)oc23)c1	36	7	-1	0	45	2
COc1cc(Br)cc(/C=N/NC(=O)Cc2ccc(C(F)(F)F)cc2[N+](=O)[O-])c1O	15	5	25*	0	34	3
Cn1cccc1C(=O)NCC(c1ccco1)N1CCCCC1 (configuration not stated)	-11	7	1	0	5	-2
C=CCOc1cccn2c(N(C)C(=O)c3ccccc3F)c(CC)nc12	-10	x	x	-1	4	-4
O=C(Nc1ccc(N2CCOCC2)cc1)Nc1ccc2nc(-c3ccco3)c(-c3ccco3)nc2c1	11	25	3	-2	63*	-24
Cn1c(=O)c2c(nc(CN3CCN(C(=O)c4ccco4)CC3)n2CCCc2ccccc2)n(C)c1=O	5	11	-1	2	52*	-9
COc1ccc(Cl)cc1NC(=O)CN(C)C(=O)CCc1nc2ccccc2c(=O)[nH]1	-2	4	2	0	73*	-3
Cc1ccc(O)c(NC(=S)NC(=O)c2ccc(-c3ccc(Cl)cc3)o2)c1	18	28	29*	2	48	3
O=C(Nc1ccc(-c2cn3ccccc3n2)cc1)c1ccco1	-4	29	24*	-2	-8	0
CCOc1ccc(/C=C/C(=O)Nc2ccc(C(N)=O)cc2)cc1OC	-17	-1	-6	0	14	-1
Cc1cc(=O)oc2cc(OCC(=O)N/N=C/c3cc([N+](=O)[O-])ccc3O)ccc12	42	5	-3	-1	55*	-3
Cc1ccc(S(=O)(=O)C[C@@H]2OC[C@H](Cc3ccccc3)N2S(=O)(=O)c2ccc(C)cc2)cc1	x	x	x	x	x	-1
O=S(=O)(Nc1nc2ccccc2nc1N1CCc2ccccc2C1)c1ccc(Br)cc1	-8	0	10*	-3	-6	-79
O=C(Nc1cccc([N+](=O)[O-])c1)Nc1ccc2c(c1)OCCO2	41	-3	29*	1	-18	2
O=C(CCSc1ccc(Br)cc1)c1ccc(O)cc1	15	4	12*	0	-12	3
Cc1ccc(C(=O)C(NC(=O)c2ccco2)N2CCOCC2)cc1 (configuration not stated)	-7	-1	11*	-2	6	0
Cc1ccc(S(=O)(=O)N2CCN(C(=O)CCc3nc4ccccc4c(=O)[nH]3)CC2)c(C)c1	-2	0	-2	0	72*	-10
COc1ccc(NC(=O)CNCc2cccs2)c(OC)c1	-7	x	x	4	0	3
O=C(COc1ccc(Cl)cc1)N1CCN(S(=O)(=O)c2cc(F)ccc2F)CC1	8	x	x	6	-6	-6
Cc1[nH]c2ccccc2c1C(=O)CSC(=S)N1CCOCC1	3	44	14*	0	-10	0
CC(C)CC1C(=O)N(Cc2cn(CCC3OCCCO3)nn2)CCS(=O)(=O)N1Cc1ccc(-c2ccncc2)cc1 (configuration not stated)	-4	x	x	2	22	1
COc1ccccc1NC(=O)c1cc(-c2cc(OC)c(OC)c(OC)c2)nc2ccccc12	19	31	1	0	66*	3
CC(=O)C1=CCC(c2cccc3ccccc23)N(S(=O)(=O)c2ccc(C)cc2)C1 (configuration not stated)	26	x	x	1	7	4
Cc1ccccc1-c1nc(-c2ccc(Br)o2)no1	18	-6	2	0	-12	-2
SMILES	FAS TE block	Arr AP2 block	GRIN3A LBD mod	hiPSC survival	H9c2 protect	SENP1 FRET inh
Cc1[nH]c2ccccc2c1C(=O)C(=O)N1CCOCC1	-5	-7	-1	0	2	0
COc1ccc(OC)c(C(C(=O)NC2CCCCC2)N(C(=O)c2snc(C(N)=O)c2N)c2ccccc2OC)c1 (configuration not stated)	-2	-3	-3	0	-1	-25
COc1ccc2c(c1)Cc1sc(NC(=O)c3ccccc3)nc1-2	1	-8	10*	-1	-12	-5
C[C@H]1CN([C@@H](C)CO)C(=O)CCCn2cc(nn2)CO[C@@H]1CN(C)C(=O)CCC(F)(F)F	-8	x	x	0	7	2
CC(NC(=O)COC(=O)c1ccc2c(=O)n3c(nc2c1)CCCCC3)c1ccc(F)cc1 (configuration not stated)	1	x	x	1	-2	-13
COc1ccccc1-n1c(-c2cc(-c3ccc(F)cc3)n[nH]2)n[nH]c1=S	-4	-31	19*	2	4	0
CN(CCc1ccccc1)c1cc2c(c3c1ccn3C)C1CCC2C1 (configuration not stated)	29	x	x	-1	-8	1
COc1ccc2nc(NC(=O)c3ccccc3O)sc2c1	-3	20	10	0	-23	-7
O=c1oc2c(O)c(O)cc3c(=O)oc4c(O)c(O)cc1c4c23	84*	27	-18	1	-10	23
O=C(N=c1ccn(-c2nc3ccccc3nc2NS(=O)(=O)c2ccccc2)cc1)c1ccccc1Cl	-4	4	-8	-1	1	-26
Cc1ccc(NS(=O)(=O)c2cc(C(=O)Nc3cccc([N+](=O)[O-])c3)ccc2C)cc1	37	18	21*	0	-16	3
CCCNC(=S)N1CCN(c2nc(-c3ccc(C)cc3)cs2)CC1	21	5	12*	0	-18	2
CC(C)Sc1nsc2nc(=O)c(/C=C3\C=Nc4ccccc43)c(N)n12	3	10	25*	0	-2	-80
Cc1nn(-c2nc3ccccc3s2)c(N)c1Sc1ccc(F)cc1	6	-5	15*	1	-1	2
Cc1ccc(O)c(-c2cc(-c3cccc(F)c3)n[nH]2)c1	17	2	12*	3	-1	-2
COc1cc([N+](=O)[O-])c(OC)cc1SCc1n[nH]c(=S)n1-c1ccc(F)cc1	11	-22	1	0	1	2
O=C(Nc1cccnc1)C1Cc2c(-c3ccc4c(c3)OCO4)ccnc2O1 (configuration not stated)	-6	x	x	-1	-8	-1
